In PMC5318329 (Drugs in R&D, 2016):

Tests used:
[1] = assay type: in vivo, human; conditions: intravenous infusion up to 10 mg, 3 consecutive days
[2] = test system: C-reactive protein (CRP); conditions: later time points (e.g. 72 h post dose), all dilmapimod dose levels; cited from earlier work
[3] = test system: IL-6; conditions: cited from earlier work
[4] = assay type: in vivo, human
In short: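 Non-head-injury trauma patients randomised within 24–26 h of injury; daily IV infusion over 4 h or 24 h for 3 days. Plasma sampled pre-dose and serially after the first and third doses. Protein precipitation, then HPLC–MS/MS (LLOQ 0.1 ng/mL, ULOQ 100 ng/mL); NQ set missing, outliers excluded. NONMEM mixed-effects three-compartment model with first-order elimination; BMI power covariate centred at 27.4 kg/m2.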

[5] = final three-compartment population PK model, IV infusion
[6] = power model, covariate centred to population mean 27.4 kg/m^2

Terminal half-life ([4]; calculated based on typical value of CL, Vc, V2, V3, Q1 and Q2): 16 h
Q1 (inter-compartmental clearance), typical value [4, 5]: 28.2 L/h
Q2 (inter-compartmental clearance), typical value [4, 5]: 5.7 L/h
V2 (volume of distribution of peripheral compartment), typical value [4, 5]: 35.9 L
V3 (volume of distribution of peripheral compartment), typical value [4, 5]: 115.6 L
Vc (volume of distribution of the central compartment), typical value [4, 5]: 8.1 L
Clearance lower than in typical patient ([4]; patients with BMI of 23 kg/m^2 (mean - SD) vs typical patient (27.4 kg/m^2)): about 21%
Clearance higher than in typical patient ([4]; patients with BMI of 32 kg/m^2 (mean + SD) vs typical patient (27.4 kg/m^2)): ~23%
BMI covariate on CL (power model exponent) [4, 6]: 1.36
BMI covariate on Q2 (power model exponent) [4, 6]: 2.42
Vss (steady-state volume of distribution) = Vc + V2 + V3 ([4]; sum of Vc, V2 and V3 of the final population PK model): 160 L
Compound: Cc1cc(F)ccc1-c1nc(NC(CO)CO)nc2c1ccc(=O)n2-c1c(F)cccc1F [Dilmapimod]
Tolerability [1]: generally well tolerated
CRP levels relative to placebo (exploratory analyses) [2]: trend of lower levels of CRP
IL-6 levels relative to placebo (exploratory analyses) ([3]; 24 h post dose, all dilmapimod dose levels): trend of lower levels of IL-6
Ratios of IL-6 relative to placebo ([3]; continuous infusion of 10 mg/24 h, up to 72 h post dose): below 1
Overall effect of dilmapimod on IL-6 levels in PK/PD modelling ([3]; similar PK/PD modelling approach on IL-6 data): not revealed
Dose proportionality of plasma concentration ([4]; IV infusion 3, 7.5 mg over 4 h, 7.5, 10 mg over 24 h): increased approximately proportionally to the increase in dose
